Test results taken from PubChem BioAssay.
Records with an inconclusive call do not appear.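 How the source made its calls, unless noted: active means growth inhibition above 25% in both replicates, a cutoff set 3 SD above the mean; inconclusive means above 25% in only one replicate; inactive means the rest.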

Tests used:
[1] = S. cerevisiae growth inhibition in permissive medium (OD615), pilot counter-assay for S. cerevisiae lifespan shortening project, permissive growth control (AID 705); conditions: OD615, 24 h, at 10 µM, stronger effect = higher value
Method in brief: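 assay system = Saccharomyces cerevisiae strain carrying genetically modified DeaD replicative-lifespan system | medium = SC raffinose/galactose permissive medium | dosing = 10 µM single dose, 0.25% DMSO | schedule = 24 h compound exposure at 30 °C after 4 h pre-growth | measured by = OD at 615 nm | read-out basis = growth inhibition from lowered OD615 after 24 h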

[2] = S. cerevisiae growth inhibition in restrictive medium, OD615, pilot screen, restrictive growth control, yeast lifespan reduction project (AID 706;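 active means growth inhibition above a set limit, 3 SD over mean compound inhibition, in both replicates, cut at about 43% in these data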;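 further: modified DeaD lifespan yeast strain shifted to restrictive glucose medium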); conditions: OD615, 48 h, at 10 µM, stronger effect = higher value
Method in brief: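 Buffer or medium: CSMM-D glucose medium. Material: genetically modified Saccharomyces cerevisiae, DeaD replicative lifespan assay strain. Times: 48 h compound exposure at 30 °C. Measured by: optical density at 615 nm.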

[3] = doxorubicin toxicity protection in MRP-1 cells – H69AR cells, CellTiter-Glo, duplicate, MRP-1 activator project, pilot screen (AID 807;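 active means viability increase at or above a cutoff of the median across tested compounds plus 3 SD, cut at about 8.5% in these data, passing the limit was not always enough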;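 further: compound pretreatment 18-22 h then 72 h combined with doxorubicin; 0% = doxorubicin alone and 100% = vehicle without doxorubicin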); conditions: H69AR viability with doxorubicin, CellTiter-Glo luminescence; at 10 µM; stronger effect = higher value
[4] = viability of HCT116 without oncogenic beta-catenin – human colon tumor cells, pilot screen (AID 823;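 active means cell viability at or below a set limit in both duplicate runs, the limit being the all-compound median minus 4 SD, cut at about 23% in these data, passing the limit was not always enough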;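 further: 0% = wells killed by 20 µM Hyamine and 100% = untreated DMSO cell wells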); conditions: HCT116 beta-catenin knockout viability, CellTiter-Glo, 60 h; at 10 µM; stronger effect = lower value
[5] = viability of PTEN-null HCT116 cells – cell-based, HCT116 clonal line, CellTiter-Glo, pilot screen (AID 824;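 active means viability at or below 27.92% in each of two runs, the all-compound median minus 4 SD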;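 further: 0% = 20 µM Hyamine control and 100% = vehicle cell control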); conditions: HCT116 PTEN-deleted viability, 60 h, at 10 µM, stronger effect = lower value
[6] = RAM pathway blockade in budding yeast – dse1pr::URA3 reporter, 5-FOA selection, pilot screen (AID 869;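 active means inhibition over a set limit, the all-compound mean plus 3 SD, in both replicate runs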;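 further: 0% = DMSO wells with no growth and 100% = 10 µM 1-NA-PP1 with full growth; RAM network block rescues cells from 5-FOA so hits raise OD615 growth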); conditions: S. cerevisiae dse1pr::URA3 5-FOA growth, OD615, 2 d; at 10 µM; stronger effect = higher value; strain carries analog-sensitive mutant Cbk1 kinase
[7] = RAM signaling pathway blockade in yeast – S. cerevisiae, Pdr1DBD-CYC8 efflux-inhibited sensitized strain, primary screen (AID 1298;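 active means RAM network inhibition above 8.4% in each of two replicates, 3 SD over the compound average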;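 further: 0% = DMSO untreated cells without growth and 100% = 10 µM 1-NA-PP1 full growth; higher means more yeast growth rescued from 5-FOA killing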); conditions: S. cerevisiae cbk1-as DSE1-URA3 strain, 5-FOA growth OD615, 2 d; at 50 µM; stronger effect = higher value

CN1CCN(c2nc3c(c(=O)n(C)c(=O)n3C)n2CCSc2nc3ccccc3s2)CC1
inactive: growth inhibition [1] -5.4% | growth inhibition [2] -16.2% | viability increase [3] -3.94% | viability [4] 100% | viability [5] 96.1% | inhibition [6] 1.37% | RAM network inhibition [7] 3.29%

COc1cc(OC)cc(C(=O)NCC2CCCO2)c1 (configuration not stated)
inactive: growth inhibition [1] -7.69% | growth inhibition [2] 10.1% | viability increase [3] -1.51% | viability [4] 94.6% | viability [5] 91.7% | inhibition [6] 0.465% | RAM network inhibition [7] 0.29%

N=c1c2c(n(Cc3ccc(F)cc3)c3c1CCC3)CCC2
inactive: growth inhibition [1] -12.2% | growth inhibition [2] -14.7% | viability increase [3] -0.55% | viability [4] 34.5% | viability [5] 38.9% | inhibition [6] 0.8% | RAM network inhibition [7] 0.77%

COc1ccc(S(=O)(=O)N(CC(=O)Nc2ccc3c(c2)OCO3)c2ccccc2OC)cc1
inactive: growth inhibition [1] -20.4% | growth inhibition [2] -13.9% | viability increase [3] -5.32% | viability [4] 69% | viability [5] 79.8% | inhibition [6] 2.13% | RAM network inhibition [7] 6.05%

CC1CSc2nnc(CCc3ccccc3)n21 (configuration not stated)
inactive: growth inhibition [1] 2.06% | growth inhibition [2] -7.96% | viability increase [3] -2.61% | viability [4] 107% | viability [5] 89.2% | inhibition [6] 0.37% | RAM network inhibition [7] -0.11%

Cc1cccc(NC(=O)c2ccccc2Br)n1
inactive: growth inhibition [1] 4.2% | growth inhibition [2] 24% | viability increase [3] -3.61% | viability [4] 103% | viability [5] 94% | inhibition [6] 0.97% | RAM network inhibition [7] 2.02%

CCc1ccc(NC(=O)CSc2nnc(Cn3c(=O)sc4ccccc43)n2C)cc1
inactive: growth inhibition [1] -4.66% | growth inhibition [2] -25.2% | viability increase [3] -1.98% | viability [4] 104% | viability [5] 97.6% | inhibition [6] 2.96% | RAM network inhibition [7] 8.29%

C=CCNc1nc2c(c(=O)[nH]c(=O)n2C)n1Cc1cccc(C)c1
inactive: growth inhibition [1] 2.89% | growth inhibition [2] 2.92% | viability increase [3] -1.47% | viability [4] 102% | viability [5] 87.5% | inhibition [6] 2.04% | RAM network inhibition [7] 5.89%

CN(C)CCCNCCCNC(=O)/C(=N\O)c1ccccn1
inactive: growth inhibition [1] -3.34% | growth inhibition [2] -2.4% | viability increase [3] 1.1% | viability [4] 93.3% | viability [5] 105% | inhibition [6] 1.53% | RAM network inhibition [7] 2.45%

CC(C)C(=O)Nc1ccc2c(c1)C(=O)N(CCC(=O)O)C2=O
inactive: growth inhibition [1] -4.82% | growth inhibition [2] -16.1% | viability increase [3] 0.2% | viability [4] 106% | viability [5] 100% | inhibition [6] 2.14% | RAM network inhibition [7] -0.51%

COc1ccc(OC)c(NC(=O)NC2(C(F)(F)F)Oc3ccccc3O2)c1
inactive: growth inhibition [1] -4.07% | growth inhibition [2] 0.635% | viability increase [3] -6.83% | viability [4] 54.9% | viability [5] 71.5% | inhibition [6] 0.25% | RAM network inhibition [7] 4.64%

COc1ccc(C)cc1Nc1cc(C)nc2nc(C)nn12
inactive: growth inhibition [1] -8.41% | growth inhibition [2] 1.49% | viability increase [3] -4.98% | viability [4] 64.4% | viability [5] 57.3% | inhibition [6] 1.47% | RAM network inhibition [7] 0.57%

O=C(NCc1ccccn1)c1nnc(Cc2ccc(Cl)cc2)o1
inactive: growth inhibition [1] -1.48% | growth inhibition [2] 2.66% | viability increase [3] 1.55% | viability [4] 108% | viability [5] 103% | inhibition [6] 0.515% | RAM network inhibition [7] -1.46%

CCOC(=O)Cc1csc(NC(=O)CN2C(=O)c3ccccc3S2(=O)=O)n1
inactive: growth inhibition [1] -8.36% | growth inhibition [2] -15% | viability increase [3] -2.2% | viability [4] 96.9% | viability [5] 101% | inhibition [6] 3.63% | RAM network inhibition [7] 5.65%

Cc1nn(Cc2ccccc2)c(N)c1C#N
inactive: growth inhibition [1] -2.69% | growth inhibition [2] 1.22% | viability increase [3] 0.68% | viability [4] 107% | viability [5] 98.3% | inhibition [6] 1.58% | RAM network inhibition [7] 5.62%

Cc1c(C(=O)NCC2CCCO2)oc2ccc(S(=O)(=O)N3CC(C)CC(C)C3)cc12 (configuration not stated)
inactive: growth inhibition [1] -2.38% | growth inhibition [2] 14.2% | viability increase [3] -4.71% | viability [4] 44.5% | viability [5] 38.1% | inhibition [6] 3.72% | RAM network inhibition [7] 4.28%

CC(C)c1ccccc1NC(=O)CCCC(=O)O
inactive: growth inhibition [1] -2.18% | growth inhibition [2] -0.2% | viability increase [3] -0.29% | viability [4] 96.9% | viability [5] 102% | inhibition [6] 0.36% | RAM network inhibition [7] 2.42%

C=C(C)Cn1c(CNC(C)=O)nc2ccccc21
inactive: growth inhibition [1] -12.2% | growth inhibition [2] -25.6% | viability increase [3] -0.52% | viability [4] 108% | viability [5] 94.3% | inhibition [6] 0.645% | RAM network inhibition [7] 3.9%

CCOC(=O)c1c(C)n(C)c2ccc(OCC(O)CN3CCCCCC3)cc12 (configuration not stated)
inactive: growth inhibition [1] -0.855% | growth inhibition [2] -3.17% | viability increase [3] -5.4% | viability [4] 61.5% | viability [5] 62.5% | inhibition [6] 0.77% | RAM network inhibition [7] 2.14%

COc1ccc(C2CC(c3ccc(F)cc3)Nc3nc(N)nn32)cc1OC (configuration not stated)
inactive: growth inhibition [1] -0.9% | growth inhibition [2] 4.9% | viability increase [3] -0.13% | viability [4] 102% | viability [5] 92.4% | inhibition [6] 1.21% | RAM network inhibition [7] 7.75%

Cc1cc(F)ccc1S(=O)(=O)Nc1c(C)n(C)n(-c2ccccc2)c1=O
inactive: growth inhibition [1] 1.71% | growth inhibition [2] 0.315% | viability increase [3] -1.59% | viability [4] 114% | viability [5] 93.7% | inhibition [6] 0.205% | RAM network inhibition [7] 2.26%

COc1ccccc1N1CCN(c2cc(=O)n(-c3ccc(Cl)cc3)c(=O)[nH]2)CC1
inactive: growth inhibition [1] -5.8% | growth inhibition [2] -7.77% | viability increase [3] -2.22% | viability [4] 84.4% | viability [5] 77.7% | inhibition [6] 1.07% | RAM network inhibition [7] 7.55%

CCOC(=O)c1[nH]c2ccccc2c1NC(=O)c1ccc(Br)o1
inactive: growth inhibition [1] -6.18% | growth inhibition [2] -1.93% | viability increase [3] -3.95% | viability [4] 70.3% | viability [5] 69.9% | inhibition [6] 0.96% | RAM network inhibition [7] 7.09%

CCN(CC)S(=O)(=O)c1ccc(C(=O)C(C#N)c2ccccn2)cc1 (configuration not stated)
inactive: growth inhibition [1] -12.8% | growth inhibition [2] -19.5% | viability increase [3] 1.28% | viability [4] 95.3% | viability [5] 102% | inhibition [6] 0.455% | RAM network inhibition [7] 5.32%

CN1CCN(c2ccccc2NC(=O)C(Cc2ccccc2)n2cccc2)CC1 (configuration not stated)
inactive: growth inhibition [1] -7.49% | growth inhibition [2] -4.39% | viability increase [3] -7.39% | viability [4] 55.6% | viability [5] 59.3% | inhibition [6] 2.68% | RAM network inhibition [7] 4.23%

CC1CN(C(=O)c2cc3ccccc3oc2=O)CC(C)O1 (configuration not stated)
inactive: growth inhibition [1] 5.08% | growth inhibition [2] -3.64% | viability increase [3] 0.49% | viability [4] 98.4% | viability [5] 103% | inhibition [6] 0.555% | RAM network inhibition [7] 2.33%

COc1ccc(CNC(=O)c2cnc3scc(C)n3c2=O)cc1
inactive: growth inhibition [1] -13.9% | growth inhibition [2] -6.35% | viability increase [3] 3.79% | viability [4] 102% | viability [5] 93.8% | inhibition [6] 0.925% | RAM network inhibition [7] 11.9%

O=C(NCCCN1CCCCC1)C1(S(=O)(=O)c2ccc(Cl)cc2)CC1
inactive: growth inhibition [1] -12.4% | growth inhibition [2] -14% | viability increase [3] -1.07% | viability [4] 103% | viability [5] 97.2% | inhibition [6] 1.6% | RAM network inhibition [7] 2.82%

Cc1ccc2oc3c(c(=O)c2c1)C(c1cccs1)N(CCCN(C)C)C3=O (configuration not stated)
inactive: growth inhibition [1] 2.01% | growth inhibition [2] 4.98% | viability increase [3] -2.74% | viability [4] 97.2% | viability [5] 97.8% | inhibition [6] 1.28% | RAM network inhibition [7] -1.13%

O=C(NC1CCCCC1)C(c1ccccc1)N1CCC2(CC1)OCCO2 (configuration not stated)
inactive: growth inhibition [1] 0.86% | growth inhibition [2] 6.33% | viability increase [3] -4.79% | viability [4] 97.6% | viability [5] 95.5% | inhibition [6] 1.5% | RAM network inhibition [7] 1.43%

O=C(CSc1nc(-c2ccccc2)c(-c2ccccc2)o1)N1CCOCC1
inactive: growth inhibition [1] -8.68% | growth inhibition [2] -15.5% | viability increase [3] -3.26% | viability [4] 90.2% | viability [5] 89.6% | inhibition [6] 2.38% | RAM network inhibition [7] 4.54%

NC(=O)CSc1nnc(Cn2c(=O)sc3ccccc32)n1CCc1ccccc1
inactive: growth inhibition [1] 1.14% | growth inhibition [2] 26.2% | viability increase [3] -1.54% | viability [4] 101% | viability [5] 94.2% | inhibition [6] 0.275% | RAM network inhibition [7] 4.54%

Cc1cc(C)cc(N(CC(=O)NCc2ccco2)S(=O)(=O)c2c(C)noc2C)c1
inactive: growth inhibition [1] -22% | growth inhibition [2] -17.1% | viability increase [3] -4.19% | viability [4] 95.2% | viability [5] 84.5% | inhibition [6] 2.42% | RAM network inhibition [7] 5.53%

CCOC(=O)C(C)Sc1nc2c(c(=O)[nH]c(=O)n2C)n1Cc1ccc(Cl)cc1 (configuration not stated)
inactive: growth inhibition [1] -3.52% | growth inhibition [2] 1.73% | viability increase [3] -4.04% | viability [4] 92.6% | viability [5] 91.6% | inhibition [6] -0.265% | RAM network inhibition [7] 2.79%

Cc1cccc(Nc2ncnc3nc[nH]c23)c1C
inactive: growth inhibition [1] -10.5% | growth inhibition [2] -8.69% | viability increase [3] -1.75% | viability [4] 103% | viability [5] 103% | inhibition [6] 2.98% | RAM network inhibition [7] 4.52%

Cc1nc2sc(C(c3ccco3)N3CCN(c4ccc(F)cc4)CC3)c(O)n2n1 (configuration not stated)
inactive: growth inhibition [1] 0.055% | growth inhibition [2] -7.21% | viability increase [3] -0.62% | viability [4] 107% | viability [5] 99.9% | inhibition [6] 1.52% | RAM network inhibition [7] 3.54%
